Results of several laboratories.
Compare with care: the assays were run in different laboratories.
Medium: plasma
Route: intravenous

Structure (SMILES)	test system	conditions	Vd [L/kg]
Cc1nc(Nc2ncc(C(=O)Nc3c(C)cccc3Cl)s2)cc(N2CC[C@H](N)C2)n1	male Sprague-Dawley rat	1 mg/kg	16.4
C[C@H]1Oc2cc(cnc2N)-c2c(nn(C)c2C#N)CN(C)C(=O)c2ccc(F)cc21	Sprague-Dawley rat	1 mg/kg, single dose	2
Cn1c(=O)c2[nH]cnc2n(C)c1=O	male Sprague-Dawley rat	11.25 mg/kg	2.39
Cc1cc(S(=O)(=O)N[C@H]2CC[C@H](CN3CCN(c4cccc(NC5CCC(=O)NC5=O)c4)CC3)CC2)ccc1Nc1ncc(C(F)(F)F)c(N2CCC[C@](C)(O)C2)n1 (stereo partly drawn)	rat	2 mg/kg	10
Cc1nc(Nc2ncc(C(=O)Nc3c(C)cccc3Cl)s2)cc(N2CCN(CCO)CC2)n1	male Sprague-Dawley rat	1 mg/kg, single dose	2.4
NCCOCC(=O)N1CCC[C@H](C(=O)NCc2nc(-c3ccc(C(F)(F)F)cc3)cs2)C1	male Sprague-Dawley rat	1 mg/kg	3.2
C=CCn1c(=O)c2cnc(Nc3ccc(N4CCN(C)CC4)cc3)nc2n1-c1ccc2c(n1)[C@@](O)(CC)CC2	rat	3 mg/kg	2.8
Cc1cc(S(=O)(=O)N[C@]2(C)C[C@@H](N3CCN(CC4CCN(c5ccc6c(c5F)n(C)c(=O)n6C5CCC(=O)NC5=O)CC4)CC3)C2)ccc1Nc1ncc(C(F)(F)F)c(N2CCC[C@](C)(O)C2)n1 (stereo partly drawn)	rat	2 mg/kg	7
Cc1nc(Nc2ncc(C(=O)Nc3c(C)cccc3Cl)s2)cc(N2CC[C@H](O)C2)n1	male Sprague-Dawley rat	1 mg/kg, single dose	0.9
C[C@]1(O)CCCN(c2nc(Nc3ccc(S(=O)(=O)N[C@@H]4CCN(CC5CCN(c6ccc(C7CCC(=O)NC7=O)cc6F)CC5)C[C@H]4F)cc3F)ncc2C(F)(F)F)C1 (stereo partly drawn)	rat	2 mg/kg	5
[2H]c1cc(C)c(NC(=O)c2cnc(Nc3cc(N4CC[C@H](O)C4)nc(C)n3)s2)c(Cl)c1	male Sprague-Dawley rat	1 mg/kg	1.1
CCOCC(=O)N1CCC[C@H](C(=O)NCc2nc(-c3ccc(C#N)nc3)cs2)C1	male Sprague-Dawley rat	1 mg/kg	0.43
Cc1cc(S(=O)(=O)N[C@H]2CC[C@H](N3CCN(CC4CCN(c5cccc6c5n(C)c(=O)n6C5CCC(=O)NC5=O)CC4)CC3)CC2)ccc1Nc1ncc(C(F)(F)F)c(N2CCC[C@](C)(O)C2)n1 (stereo partly drawn)	rat	2 mg/kg	10
CC(C)(N)COCC(=O)N1CCC[C@H](C(=O)NCc2nc(-c3ccc(C(F)(F)F)cc3)cs2)C1	male Sprague-Dawley rat	1 mg/kg	4.3
C[C@H]1CN(c2ccc(C3CCC(=O)NC3=O)cc2F)CCN1CC12CCC(NS(=O)(=O)c3ccc(Nc4ncc(C(F)(F)F)c(N5CCC[C@](C)(O)C5)n4)c(F)c3)(CC1)CO2 (stereo partly drawn)	rat	2 mg/kg	4
